Assay [1] addresses Kappa-type opioid receptor (Cavia porcellus) (UniProt P41144). In words: Ratio of IC50 of ethylketazocine (agonist) after 10 min of incubation along with compound (antagonist) and IC50 of agonist in absence of compound for kappa opioid receptor at 1 uM in GPI assay (Exp 1). Format: functional. In short, it runs like this:
(§1)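 Reversible antagonism was measured in electrically stimulated isolated tissue (MVD or GPI) with the antagonist present. Agonists were morphine (μ), ethylketazocine (κ) and DADLE (δ). The value is the agonist IC50 with antagonist divided by the IC50 without it, i.e. the fold rightward shift of the agonist dose-response curve. Mean ± SEM, n = 3 unless otherwise noted.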

The target of assay [2] is Mu-type opioid receptor (Cavia porcellus) (UniProt P97266). In words: Ratio of IC50 of […] (agonist) after 10 min of incubation along with compound (antagonist) and IC50 of agonist in absence of compound for mu opioid receptor at 1 uM in GPI assay (Exp 2). It is filed as functional. In short, it runs like this: as §1
The species named for assay [3] is Cavia porcellus. In words: (§2) Reversible opioid agonist activity in the electrically stimulated guinea pig ileum(GPI) at 1 uM concentration (Exp 1). It is filed as functional. The settings on record: Cavia porcellus, Ileum.
Assay [4] is filed under the species Cavia porcellus. In words: (§3) Reversible opioid agonist activity in the electrically stimulated guinea pig ileum(GPI) at 1 uM concentration (Exp 2).
Assay [5] concerns the target Delta-type opioid receptor (Mus musculus) (UniProt P32300). Nature of the assay: Ratio of IC50 of DADLE (agonist) after 10 min of incubation along with compound (antagonist) and IC50 of agonist in the absence of compound for delta opioid receptor at 1 uM in MVD assay. Format: functional. In short, it runs like this:
as §1

The species named for assay [6] is Mus musculus. In words: (§4) Reversible opioid agonist activity in the electrically stimulated mouse vas deferens(MVD) at 1 uM concentration. Format: functional.
In assay [7] the target is Mu-type opioid receptor (Homo sapiens) (UniProt P35372). In words: Ratio of IC50 of […] (agonist) after 10 min of incubation along with compound (antagonist) and IC50 of agonist in absence of compound for mu opioid receptor at 1 uM in MVD assay. It is filed as functional. The settings on record: Mus musculus. In short, it runs like this:
as §1

Assay [8] concerns the target Kappa-type opioid receptor (Cavia porcellus) (UniProt P41144). The settings on record: 1 uM.
In assay [9] the target is Mu-type opioid receptor (Cavia porcellus) (UniProt P97266). The settings on record: 1 uM.
For assay [10], the species on record is Cavia porcellus. In words: Reversible opioid agonist activity in the electrically stimulated guinea pig ileum(GPI) at 1 uM concentration (Experiment 1).
Assay [11] is filed under the species Cavia porcellus. Nature of the assay: Reversible opioid agonist activity in the electrically stimulated guinea pig ileum(GPI) at 1 uM concentration (Experiment 2).
For assay [12], the species on record is Mus musculus. In words: Ratio of IC50 of DADLE (agonist) expossed to the compound for 10 min and then washed 30 times to Ratio of IC50 of morphine (agonist) prior to exposure to compound. Format: functional. The gist of the method: (§5)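 Irreversible antagonism was measured in isolated tissue. The tissue was exposed to the compound for 10 min (30 min in some cases), then washed 30 times with fresh buffer to remove non-covalently bound ligand. Agonist IC50 was then redetermined. The ratio is this post-wash IC50 over the agonist IC50 in the same tissue before exposure. Mean ± SEM, n = 3 unless otherwise noted.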

The species named for assay [13] is Mus musculus. Nature of the assay: Ratio of IC50 of morphine (agonist) expossed to the compound for 10 min and then washed 30 times to Ratio of IC50 of morphine (agonist) prior to exposure to compound. It is filed as functional. The gist of the method: as §5
In assay [14] the target is Kappa-type opioid receptor (Cavia porcellus) (UniProt P41144). In words: Ratio of IC50 of ethylketazocine (agonist) after 10 min of incubation along with compound (antagonist) and IC50 of agonist in absence of compound for Opioid receptor kappa 1 at 1 uM in GPI assay. It is filed as functional. In short, it runs like this:
as §1

Assay [15] concerns the target T1, Opioid receptors; mu/kappa/delta (Homo sapiens) (UniProt P41145+P41143+P35372). Described as §2. Format: functional, tissue-based. The settings on record: Cavia porcellus, target entry is the homologue from another species.
In assay [16] the target is T2, Opioid receptor (Mus musculus) (UniProt P42866+P32300+P33534). Nature of the assay: Reversible opioid agonist activity in the electrically stimulated mouse vas deferens(MVD) at 10 uM of concentration. Format: functional.
The target of assay [17] is Delta-type opioid receptor (Mus musculus) (UniProt P32300). Nature of the assay: Ratio of IC50 of DADLE (agonist) after 10 min of incubation along with compound (antagonist) and IC50 of agonist in the absence of compound for Opioid receptor delta 1 at 1 uM in MVD assay. It is filed as functional. The gist of the method: as §1
For assay [18] the target is unchanged. Nature of the assay: Ratio of IC50 of DADLE (agonist) after 10 min of incubation along with compound (antagonist) and IC50 of agonist in the absence of compound for Opioid receptor delta 1 at 10 uM in MVD assay. It is filed as functional. The gist of the method:
as §1

In assay [19] the target is Mu-type opioid receptor (Cavia porcellus) (UniProt P97266). Nature of the assay: Ratio of IC50 of […] (agonist) after 10 min of incubation along with compound (antagonist) and IC50 of agonist in absence of compound for Opioid receptor mu 1 at 1 uM in GPI assay. Format: functional. In short, it runs like this: as §1
Assay [20] deals with Mu-type opioid receptor (Mus musculus) (UniProt P42866). In words: Ratio of IC50 of […] (agonist) after 10 min of incubation along with compound (antagonist) and IC50 of agonist in absence of compound for Opioid receptor mu 1 at 1 uM in MVD assay. It is filed as functional. In short, it runs like this: as §1
In assay [21] the target is T2, Opioid receptor (Mus musculus). The description is as §4. Format: functional.
Assay [22] deals with T1, Opioid receptors; mu/kappa/delta (Homo sapiens). Described as §3. The settings on record: Cavia porcellus, target entry is the homologue from another species. Format: functional, tissue-based.
The species entered for assay [23] is Mus musculus. In words: Ratio of IC50 of DADLE (agonist) exposed to the compound for 10 min and then washed 30 times to Ratio of IC50 of morphine (agonist) prior to exposure to compound. Format: functional. In short, it runs like this:
as §5

The target of assay [24] is Kappa-type opioid receptor (Cavia porcellus) (UniProt P41144). In words: Ratio of IC50 of ethylketazocine (agonist) after 10 min of incubation along with compound (antagonist) and IC50 of agonist in absence of compound for Opioid receptor kappa 1 at 1 uM in GPI assay (Exp 1). Format: functional. In short, it runs like this: as §1
Assay [25] shares this target. In words: Ratio of IC50 of ethylketazocine (agonist) after 10 min of incubation along with compound (antagonist) and IC50 of agonist in absence of compound for Opioid receptor kappa 1 at 1 uM in GPI assay (Exp 2). It is filed as functional. The gist of the method: as §1
The target of assay [26] is Mu-type opioid receptor (Cavia porcellus) (UniProt P97266). In words: Ratio of IC50 of […] (agonist) after 10 min of incubation along with compound (antagonist) and IC50 of agonist in absence of compound for Opioid receptor mu 1 at 1 uM in GPI assay (exp 1). Format: functional. The gist of the method:
as §1

For assay [27] the target is unchanged. In words: Ratio of IC50 of […] (agonist) after 10 min of incubation along with compound (antagonist) and IC50 of agonist in absence of compound for Opioid receptor mu 1 at 1 uM in GPI assay (exp 2). Format: functional. The gist of the method:
as §1

Assay [28] has as its target T1, Opioid receptors; mu/kappa/delta (Homo sapiens). Nature of the assay: Reversible opioid agonist activity in the electrically stimulated guinea pig ileum(GPI) at 1 uM concentration (exp 1). Format: functional, tissue-based. The settings on record: Cavia porcellus, target entry is the homologue from another species.
For assay [29] the target is unchanged. In words: Reversible opioid agonist activity in the electrically stimulated guinea pig ileum(GPI) at 1 uM concentration (exp 2). Format: functional, tissue-based. The settings on record: Cavia porcellus, target entry is the homologue from another species.

Values joined by “and” are separate entries in the source; they are usually repeats but may differ in a detail not shown here. Equal entries are not always repeated. Square brackets hold non-standard residues; d marks the D form. Peptide text beside a SMILES is read from it. * marks the point of attachment. Phe(4-N(CH2CH2Cl)2) = N[C@@H](Cc1ccc(N(CCCl)CCCl)cc1)C(=O)O; Tyr(Nα,Nα-allyl2) = C=CCN(CC=C)[C@@H](Cc1ccc(O)cc1)C(=O)*; Aib = CC(C)(N)C(=O)O

What is called inhibition is the relative decrease from the control value, in per cent.

Chain of Delta-type opioid receptor (Mus musculus) (P32300 whole entry): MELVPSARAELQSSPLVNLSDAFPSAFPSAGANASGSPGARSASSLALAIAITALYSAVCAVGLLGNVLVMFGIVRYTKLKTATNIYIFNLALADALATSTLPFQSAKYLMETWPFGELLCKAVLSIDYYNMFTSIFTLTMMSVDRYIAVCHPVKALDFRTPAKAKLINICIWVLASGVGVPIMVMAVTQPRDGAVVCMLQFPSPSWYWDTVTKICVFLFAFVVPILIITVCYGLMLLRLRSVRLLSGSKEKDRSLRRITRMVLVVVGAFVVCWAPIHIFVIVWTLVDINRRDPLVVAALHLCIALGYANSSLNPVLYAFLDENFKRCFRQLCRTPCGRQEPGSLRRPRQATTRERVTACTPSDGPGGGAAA
T2 sequence (P32300 whole entry, looked up): as the sequence (P32300 whole entry) above
T2 sequence (P33534 whole entry, looked up): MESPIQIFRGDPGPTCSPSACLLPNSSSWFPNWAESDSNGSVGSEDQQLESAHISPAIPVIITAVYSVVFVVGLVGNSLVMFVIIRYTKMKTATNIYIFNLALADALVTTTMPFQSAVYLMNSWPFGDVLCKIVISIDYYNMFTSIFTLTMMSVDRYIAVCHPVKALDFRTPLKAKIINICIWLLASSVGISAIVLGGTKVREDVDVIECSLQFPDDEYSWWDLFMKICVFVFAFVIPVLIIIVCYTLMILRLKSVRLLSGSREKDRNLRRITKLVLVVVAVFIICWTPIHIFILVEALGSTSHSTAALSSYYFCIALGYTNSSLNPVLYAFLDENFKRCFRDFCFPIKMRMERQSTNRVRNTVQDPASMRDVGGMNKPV
T2 sequence (P42866 whole entry, looked up): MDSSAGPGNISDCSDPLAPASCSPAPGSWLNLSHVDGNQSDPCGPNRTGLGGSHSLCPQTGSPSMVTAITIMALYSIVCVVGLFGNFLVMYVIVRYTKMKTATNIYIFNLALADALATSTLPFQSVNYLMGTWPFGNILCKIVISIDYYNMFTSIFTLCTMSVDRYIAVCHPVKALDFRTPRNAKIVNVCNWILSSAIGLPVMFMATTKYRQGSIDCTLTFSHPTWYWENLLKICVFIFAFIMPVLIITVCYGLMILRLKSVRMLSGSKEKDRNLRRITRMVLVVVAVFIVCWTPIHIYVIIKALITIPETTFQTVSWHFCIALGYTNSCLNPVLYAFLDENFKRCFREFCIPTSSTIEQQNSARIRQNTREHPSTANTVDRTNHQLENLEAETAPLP
Chain of Kappa-type opioid receptor (Cavia porcellus) (P41144 whole entry): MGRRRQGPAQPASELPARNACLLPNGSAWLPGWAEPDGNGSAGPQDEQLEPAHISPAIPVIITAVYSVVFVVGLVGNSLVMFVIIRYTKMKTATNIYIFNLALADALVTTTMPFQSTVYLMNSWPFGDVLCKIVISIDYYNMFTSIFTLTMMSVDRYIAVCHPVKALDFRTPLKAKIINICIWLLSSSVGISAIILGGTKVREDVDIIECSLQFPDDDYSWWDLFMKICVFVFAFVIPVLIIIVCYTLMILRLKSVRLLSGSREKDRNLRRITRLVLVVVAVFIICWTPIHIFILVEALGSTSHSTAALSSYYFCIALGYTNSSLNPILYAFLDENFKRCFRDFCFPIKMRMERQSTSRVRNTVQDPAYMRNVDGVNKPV
Chain of Mu-type opioid receptor (Cavia porcellus) (P97266 whole entry): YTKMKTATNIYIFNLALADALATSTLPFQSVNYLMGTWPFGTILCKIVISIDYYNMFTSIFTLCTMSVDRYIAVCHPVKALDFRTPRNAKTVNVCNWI
T1 sequence (P35372 whole entry, looked up): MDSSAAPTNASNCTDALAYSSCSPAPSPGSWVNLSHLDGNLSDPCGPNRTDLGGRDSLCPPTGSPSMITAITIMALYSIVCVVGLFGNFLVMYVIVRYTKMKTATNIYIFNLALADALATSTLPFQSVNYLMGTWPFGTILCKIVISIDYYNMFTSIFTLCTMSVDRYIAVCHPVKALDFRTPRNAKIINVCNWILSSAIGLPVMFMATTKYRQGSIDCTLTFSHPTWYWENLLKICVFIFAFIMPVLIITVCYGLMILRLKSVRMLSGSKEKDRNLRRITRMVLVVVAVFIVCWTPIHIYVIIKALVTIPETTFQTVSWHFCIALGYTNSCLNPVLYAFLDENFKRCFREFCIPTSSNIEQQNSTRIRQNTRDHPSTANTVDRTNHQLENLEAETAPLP
T1 sequence (P41143 whole entry, looked up): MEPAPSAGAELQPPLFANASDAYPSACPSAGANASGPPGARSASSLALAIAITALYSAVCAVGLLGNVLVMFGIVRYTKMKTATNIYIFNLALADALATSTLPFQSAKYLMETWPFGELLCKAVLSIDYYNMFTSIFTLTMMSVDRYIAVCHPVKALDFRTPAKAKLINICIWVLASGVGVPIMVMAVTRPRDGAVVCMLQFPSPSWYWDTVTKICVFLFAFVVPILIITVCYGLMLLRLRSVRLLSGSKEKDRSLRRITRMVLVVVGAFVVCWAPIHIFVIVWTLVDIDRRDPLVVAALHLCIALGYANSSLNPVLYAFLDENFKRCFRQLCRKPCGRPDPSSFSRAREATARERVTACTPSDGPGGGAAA
T1 sequence (P41145 whole entry, looked up): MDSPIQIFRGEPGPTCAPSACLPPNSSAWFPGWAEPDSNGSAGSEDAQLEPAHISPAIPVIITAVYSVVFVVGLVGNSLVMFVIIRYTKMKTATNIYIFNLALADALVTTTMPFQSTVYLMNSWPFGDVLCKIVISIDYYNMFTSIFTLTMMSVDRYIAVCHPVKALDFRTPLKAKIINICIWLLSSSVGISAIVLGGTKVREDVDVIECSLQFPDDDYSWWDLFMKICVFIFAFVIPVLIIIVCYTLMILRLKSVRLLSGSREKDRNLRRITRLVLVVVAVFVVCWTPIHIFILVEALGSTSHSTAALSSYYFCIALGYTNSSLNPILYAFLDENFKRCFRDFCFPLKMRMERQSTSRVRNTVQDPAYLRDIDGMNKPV
Chain of Mu-type opioid receptor (Homo sapiens) (P35372 whole entry): as the sequence (P35372 whole entry, looked up) above
Chain of Mu-type opioid receptor (Mus musculus) (P42866 whole entry): as the sequence (P42866 whole entry, looked up) above

As to `C=CCN(CC=C)[C@@H](Cc1ccc(O)cc1)C(=O)NCC(=O)NCC(=O)N[C@@H](Cc1ccccc1)C(=O)N[C@@H](CC(C)C)C(=O)O` ({Tyr(Nα,Nα-allyl2)}-GGFL-OH), the IC50 ratio in assay [1] worked out at 0.6; in [2], 1.1; in [5], 2.7; in [7] it was 0.8; in assay [8], 1.1; in assay [9] it was 0.8. For the same molecule, the inhibition at 1 µM in assay [3] is -6.7%; in assay [4] it was 0%; in assay [6], 10%.
Consider `C=CCN(CC=C)[C@@H](Cc1ccc(O)cc1)C(=O)NCC(=O)NCC(=O)N[C@@H](Cc1ccc(N(CCCl)CCCl)cc1)C(=O)N[C@@H](CC(C)C)C(=O)O` ({Tyr(Nα,Nα-allyl2)}-GG[Phe(4-N(CH2CH2Cl)2)]L-OH), for which the IC50 ratio in assay [2] is 1.1 and 1; in assay [5], 1.2; in [7], 1.1; in assay [9] it was 0.6. The figures for the inhibition at 1 µM in assay [10], in [11] and in assay [6] were 23%, 10% and 4.2%, respectively.
For `C=CCN(CC=C)[C@@H](Cc1ccc(O)cc1)C(=O)NC(C)(C)C(=O)NC(C)(C)C(=O)N[C@@H](Cc1ccccc1)C(=O)N[C@@H](CC(C)C)C(=O)O` ({Tyr(Nα,Nα-allyl2)}-[Aib][Aib]FL-OH), the IC50 ratio in assay [12] is 5.5; in [13], 0.8; in assay [14], 0.7 and 0.9; in assay [17], 15.6; in [18], 147; in assay [19] it was 0.5 and 0.6. For the same molecule, the IC50 ratio in [20] stood at 0.8. Besides, the inhibition in assay [15] came to 16.2%; in assay [16], 15.8%; in [21], 8.4%; in [22], 37.8%.
As for `C=CCN(CC=C)[C@@H](Cc1ccc(O)cc1)C(=O)NC(C)(C)C(=O)NC(C)(C)C(=O)N[C@@H](Cc1ccc(N(CCCl)CCCl)cc1)C(=O)N[C@@H](CC(C)C)C(=O)O` ({Tyr(Nα,Nα-allyl2)}-[Aib][Aib][Phe(4-N(CH2CH2Cl)2)]L-OH), the IC50 ratio in [23] stood at 2.9; in assay [13] it was 3; in assay [24] it was 0.3; in assay [25], 0.6; in [17] it was 5; in assay [18] it was 19.4. Moreover, the IC50 ratio in assay [26] came out at 0.6; in assay [27], 1; in assay [20] it was 2.2. For the same molecule, the inhibition in assay [16] is 16.8%; in assay [28], 8.1%; in assay [29], 14.7%; in assay [21], 20.6%.
